Experiment [1] in a line: Cytotoxicity against p-glycoprotein overexpressing human A2780AD cells by MTT cell proliferation assay. It counts as functional, cell-based. To be noted: A2780 ADR. The procedure, abridged:
(§1)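 A2780 parental and P-gp-overexpressing A2780AD ovarian cells in RPMI-1640 with 10% fetal calf serum and 0.25 units/mL insulin.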
For orientation: Tetrazolium dyes change colour on reduction, which living cells bring about.

The test system of experiment [2] is 1A9. Kind of experiment: Cytotoxicity against human 1A9 cells assessed as interphase cells with microtubule bundles at 5 nM after 12 hrs by immunocytochemistry. Format: functional. In outline: (§2)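 1A9 cells on glass coverslips attached 24 h, then dosed at 0-20 nM for 12 h. Fixed in ice-cold methanol/acetone 1:1, blocked with 5% BSA in PBST, stained with anti-α-tubulin and Alexa 488 secondary plus DAPI, viewed by confocal microscopy. Percent of interphase cells with bundles and mitotic cells with multiple asters scored; n = 3 preparations.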

The test system of experiment [3] is 1A9. Kind of experiment: Cytotoxicity against human 1A9 cells assessed as mitotic cells with multiple asters at 20 nM after 12 hrs by immunocytochemistry. Format: functional. The procedure, abridged:
as §2

Experiment [4] relates to 1A9. As to the kind of experiment: Cytotoxicity against human 1A9 cells assessed as interphase cells with microtubule bundles at 20 nM after 12 hrs by immunocytochemistry. It counts as functional. The procedure, abridged: as §2
The subject of experiment [5] is 1A9. As to the kind of experiment: Cytotoxicity against human 1A9 cells assessed as mitotic cells with multiple asters at 10 nM after 12 hrs by immunocytochemistry. Format: functional. In outline:
as §2

The subject of experiment [6] is 1A9. Kind of experiment: Cytotoxicity against human 1A9 cells assessed as interphase cells with microtubule bundles at 10 nM after 12 hrs by immunocytochemistry. Format: functional. The procedure, abridged:
as §2

Experiment [7] concerns 1A9. As to the kind of experiment: Cytotoxicity against human 1A9 cells assessed as mitotic cells with multiple asters at 5 nM after 12 hrs by immunocytochemistry. Format: functional. In outline:
as §2

For experiment [8], the target named is T1, Tubulin (Homo sapiens) (UniProt P68371+Q9H4B7+P0DPH7+P68366+Q13509+Q71U36+P04350+Q3ZCM7+P07437+P68363+Q9BQE3+Q6PEY2+Q13885+Q9BVA1+Q9BUF5). Kind of experiment: Induction of tubulin polymerization in human 1A9 cells after 16 hrs by Western blotting. It counts as cell-based. The procedure, abridged: (§3)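 1A9 cells dosed for 16 h. Lysates split into soluble and particulate fractions at 14000g for 10 min, electrophoresed and immunoblotted for α-tubulin with Cy5 secondary. Percent polymerized = pellet band density / (soluble + pellet) by densitometry; four independent experiments.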
On the technique in general: In western blotting, separated proteins are transferred to a membrane and probed.

In experiment [9] the test system is A2780. As to the kind of experiment: Selectivity ratio of IC50 for p-glycoprotein overexpressing human A2780AD cells to IC50 for human A2780 cells. It counts as functional. The procedure, abridged:
as §1

Experiment [10] concerns HL-60. Kind of experiment: Cytotoxicity against human HL60 cells after 48 hrs by MTT assay. It counts as functional, cell-based. To be noted: HL-60, 48 h. In outline:
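HL-60 in RPMI-1640 with 10% fetal calf serum plus penicillin-streptomycin. 48 h drug exposure, growth by MTT dye reduction, IC50 from dose-response curves; n = 5 preparations.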

Experiment [11] relates to A2780. Kind of experiment: Cytotoxicity against human A2780 cells by MTT cell proliferation assay. Format: functional, cell-based.
Experiment [12] concerns 1A9. Kind of experiment: Cytotoxicity against human 1A9 cells assessed as interphase cells with microtubule bundles at 8 nM after 12 hrs by immunocytochemistry. Format: functional. The procedure, abridged: as §2
In experiment [13] the test system is 1A9. Kind of experiment: Cytotoxicity against human 1A9 cells after 72 hrs by MTT assay. Format: functional, cell-based. To be noted: 1A9, 72 h. The procedure, abridged: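 1A9 ovarian carcinoma in RPMI-1640 with 10% fetal calf serum, penicillin-streptomycin and 0.25 units/mL insulin. 72 h exposure, MTT dye reduction, IC50 from dose-response curves; n = 6 preparations.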

The subject of experiment [14] is 1A9. Kind of experiment: Cytotoxicity against human 1A9 cells assessed as mitotic cells with multiple asters at 8 nM after 12 hrs by immunocytochemistry. Format: functional. In outline: as §2
Experiment [15] has as its system HL-60. As to the kind of experiment: Cytotoxicity against human HL60 cells assessed as increase in cell diameter after 48 hrs by Giemsa staining. Format: functional, cell-based. In outline: (§4)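 HL-60 cells given 2-8 nM for 48 h, cytospun onto slides, air-dried, fixed in 100% methanol, Giemsa-stained. Cell diameter measured and compared with untreated cells.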

Experiment [16] has as its system HL-60. Kind of experiment: Cytotoxicity against human HL60 cells assessed as cell death at 10 nM after 48 hrs by Trypan blue exclusion test. Format: functional, cell-based. The procedure, abridged: (§5)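 HL-60 cells exposed to drug, then viability counted by Trypan blue dye exclusion at 24 h and 48 h; n = 2 preparations.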
For experiment [17], the system named is HL-60. Kind of experiment: Cell cycle arrest in human HL60 cells assessed as accumulation in G2/M phase at 2 to 10 nM after 16 hrs by flow cytometry. It counts as functional, cell-based. In outline: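 HL-60 cells in RPMI-1640 with 10% fetal calf serum, exposed 16 h over 2-10 nM. Propidium iodide stain, DNA content by flow cytometry, G2/M and subdiploid fractions scored.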
A general note: Flow cytometry measures light scatter and fluorescence of single cells or particles in a stream.

For experiment [18], the target named is T1, Tubulin (Homo sapiens). As to the kind of experiment: Induction of tubulin polymerization in human 1A9 cells at 100 nM after 16 hrs by Western blotting. Format: cell-based. In outline: as §3
The species entered for experiment [19] is Bos taurus. Kind of experiment: Induction of bovine tubulin polymerization at 10 uM after 1hr in presence of 1 mM GTP. In outline: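 Purified bovine brain tubulin, 2 μM, in 80 mM PIPES, 0.5 mM EGTA, 2 mM MgCl2, 1 mM GTP, pH 6.9, no MAPs. Reaction started by adding drug at 10 μM, 37 °C; ethanol 1% final in controls. A340 read every 30 s for 1 h; three experiments.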

For experiment [20], the system named is HL-60. As to the kind of experiment: Cytotoxicity against human HL60 cells assessed as increase in cell diameter at 8 nM after 48 hrs by Giemsa staining. Format: functional. In outline:
as §4

Experiment [21] concerns HL-60. As to the kind of experiment: Cytotoxicity against human HL60 cells at 2 nM after 24 hrs by Trypan blue exclusion test. It counts as functional, cell-based. The procedure, abridged:
as §5

Active and inactive are the calls of the source. The rule behind the calls is not given here.

As to `CC(=O)O[C@H]1C(=O)[C@@]2(C)[C@H]([C@H](OC(=O)c3ccccc3)[C@]3(O)C[C@H](OC(=O)[C@H](O)[C@@H](NC(=O)c4ccccc4)c4ccccc4)C(C)=C1C3(C)C)[C@]1(OC(C)=O)CO[C@@H]1C[C@@H]2O` [PACLITAXEL], half-maximal inhibition in experiment [1] (IC50) required 415 nM. The Activity came out at 13.7% in [2]; 52.2% in experiment [3]; 81.9% in [4]; 43.3% in experiment [5]; 76.5% in experiment [6]; 6.6% in experiment [7].

Regarding `C=C1C[C@@H]2C/C=C/C(=O)C/C(C)=C\C=C\C(=O)O[C@H]([C@H](O)NC(=O)/C=C\C=C\C)C/C(C)=C/[C@H](C1)O2` [ZAMPANOLIDE], the Activity result in experiment [8] was “Dose-dependent effect”; in experiment [2], 9.6%; in experiment [12], 28.6%; in experiment [3], 57.3%; in [14] it was 21.6%; in [4], 74.3%. The Activity entry in experiment [15] was “Dose-dependent effect”; in [5], 51.4%; in experiment [6] it was 55%; in experiment [7] it was 4.3%; in [20], 28.7 micrometer. In addition, the IC50 (in general, the concentration needed to halve the response being measured) in experiment [1] stood at 7.5 nM; in [10] it was 4.3 nM; in experiment [11], 7.1 nM; in experiment [13] it was 14.3 nM. Moreover, the “Ratio IC50” value in experiment [9] is given as 1.4. In addition, the result in experiment [16], in experiment [17], in experiment [18], in experiment [19] and in [21] was Active.

These data come from ChEMBL document CHEMBL1154677, “Microtubule-stabilizing activity of zampanolide, a potent macrolide isolated from the Tongan marine sponge Cacospongia mycofijiensis” (J Med Chem, 2009).
